Most compounds without a hit are left out; they make up all but 1.8% or so of the library.
APJ agonist – agonists of human APJ apelin receptor; P35414; CHO-K1 APJ PathHunter beta-arrestin, luminescence; 0% DMSO wells, 100% apelin; activation, % at 20 µM; 330,000 tested, 0.11% active; AID 2520;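 active = activation more than six SD over the plate average, tested at 20 µM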;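 also: 0% = DMSO alone and 100% = apelin-13 at 10 nM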
Target sequence (P35414 whole entry, looked up): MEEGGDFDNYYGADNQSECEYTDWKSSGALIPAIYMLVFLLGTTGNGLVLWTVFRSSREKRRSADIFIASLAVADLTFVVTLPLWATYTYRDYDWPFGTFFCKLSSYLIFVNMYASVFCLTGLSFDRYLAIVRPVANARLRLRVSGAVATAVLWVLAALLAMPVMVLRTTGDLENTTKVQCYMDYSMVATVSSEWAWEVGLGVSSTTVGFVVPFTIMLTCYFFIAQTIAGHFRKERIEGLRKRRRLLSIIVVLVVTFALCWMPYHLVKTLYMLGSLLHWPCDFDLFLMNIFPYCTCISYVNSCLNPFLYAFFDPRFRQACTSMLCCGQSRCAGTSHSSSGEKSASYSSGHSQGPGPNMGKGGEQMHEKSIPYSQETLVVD
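assay system = CHO-K1 APJ beta-arrestin complementation cell line | input = cell density 1000 per well | dosing = compound 20 µM once, DMSO 1% | timing = compound 90 min 25 °C, reagent 1 h | measured by = luminescence from split beta-galactosidase complementation, Galacton Star/Emerald II substrate | read-out basis = APJ agonist activity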
B2AR ag – human beta-2 adrenergic receptor agonism by FAP; AID 504454; Am2.2-beta2AR cells, FAP receptor internalization, flow cytometry; P07550; 340,000 tested, 0.43% active; response, % (concentration not given with the values);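 active = response above a set limit, near 3 SD of response in nonfluorescent compounds, cut at about 42% in these data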
APJ antagonist – antagonists of human APJ apelin receptor; P35414; CHO-K1 APJ beta-arrestin complementation, luminescence; inhibition, % at 20 µM; 330,000 tested, 0.32% active;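 active = inhibition above about 40% at 20 µM, limit read from the data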;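 also: cells challenged with 10 nM apelin-13 agonist together with compound; plate controls were apelin-13 plus DMSO wells for no effect and DMSO wells lacking apelin-13 for full effect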
CXCR6 inh – CXCR6 (human) receptor inhibition | O00574 | CHO-K1 PathHunter CXCR6 beta-arrestin, luminescence | inhibition, % at 20 µM | 360,000 tested, 0.36% active | AID 602244; in the data active = inhibition above about 34%, passing the limit was not always enough;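 also: antagonist mode with CXCL16 agonist at 10 nM final; 0% = 10 nM CXCL16 with DMSO and 100% = unstimulated wells without agonist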
EBI2 block – antagonists of human EBI2 receptor; AID 651636; EBI2 beta-arrestin recruitment, luminescence, 7a,25-OHC stimulated; 360,000 tested, 0.81% active; P32249; inhibition, % at 5 µM; in the data active = inhibition above about 38%;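 also: enzyme fragment complementation signal reports receptor beta-arrestin coupling in cells; 0% = agonist plus DMSO wells and 100% = wells without agonist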
CCR6 antag – antagonists of human CCR6 receptor. P51684. CHO-K1 CCR6 PathHunter beta-arrestin, luminescence, CCL20-stimulated. inhibition, % at 20 µM. 340,000 tested, 0.49% active;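 active = compounds whose inhibition of the agonist-driven luminescence signal at 20 µM reaches about 50%, limit read from the data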;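 also: cells stimulated with CCL20 at 14 nM final; plate controls were DMSO with CCL20 for no effect and DMSO without agonist for full effect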
Beta2AR ag CP1 – agonists of human beta-2 adrenergic receptor | shares compounds with B2AR ag | Am2.2-beta2AR cells, FAP surface receptor, flow cytometry; stronger effect = lower value | percent response (surface receptor), % at 10 µM | 1,100 tested, 25% active | AID 540358;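 active = surface receptor percent response at or below 58%, roughly 3 SD from nonfluorescent compounds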
B2AR FAP counter – flagged in Am2.2 fluorescence counterscreen for beta-2AR agonists; Am2.2 cells, FAP fluorogen flow cytometry; stronger effect = lower value; shares compounds with B2AR ag; calls only at 10 µM; 1,100 tested, under 10 active;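 active = percent response below a set limit in fluorescence channel 1 and below 50% in channel 8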
* marks the source's active call; other numbers are inactive results; i = inactive; · = no result given; + = active, no number.

SMILES	APJ agonist	B2AR ag	APJ antagonist	CXCR6 inh	EBI2 block	CCR6 antag	Beta2AR ag CP1	B2AR FAP counter
Cc1ccc(NC(=O)c2cc(-n3cnnc3)ccc2Cl)cc1	-4	15	2	-2	-2	5	·	·
O=C(OCc1c(F)cccc1Cl)c1cnc2ccccc2n1	-4	46*	-5	1	-4	23	108	i
O=C(Nc1ccc2nc(-c3cccs3)c(-c3cccs3)nc2c1)N1CCOCC1	7	59*	-41	-2	-11	7	20*	i
CC(C)(C)C(=O)CC1(O)C(=O)N(Cc2ccc(Cl)cc2)c2ccccc21 (configuration not stated)	-2	54*	4	4	-5	11	110	i
CC1CCCC(C)N1NC(=S)Nc1ccc(OC(F)F)cc1 (configuration not stated)	0	-8	-12	-3	2	1	·	·
CCOc1ccc2[nH]c3c(N4CCN(C(=O)c5ccco5)CC4)ncnc3c2c1	10	·	-2	-11	19	1	·	·
Cc1ccc(S(=O)(=O)Nc2ccncc2)c(C)c1N(C)S(=O)(=O)c1ccc(F)cc1	-2	84*	-10	-9	-6	-24	106	i
COc1ccc(C2/C=C\CN(C(=O)c3ccccc3)[C@H](Cc3ccccc3)C(=O)N2Cc2ccc(F)cc2)cc1 (some centres not stated)	-6	12	18	-1	24	16	105	i
Cn1c(N2CCN(c3ccccn3)CC2)nc2c1c(=O)n(Cc1ccc(Cl)cc1)c(=O)n2C	-3	127*	0	-3	10	-12	23*	i
COc1ccc(Cn2nc(-c3ccccc3)c(N3CCCCC3)cc2=O)cc1	-4	108*	11	-4	19	18	38*	i
O=C1/C(=C\c2ccc(O)c(O)c2)C(c2ccccc2)=NN1c1ccccc1	·	10	·	16	6	39	·	·
O=C(Nc1ccc(-c2cccc(F)c2)cc1)C1CCCN(Cc2ccccn2)C1 (configuration not stated)	6	0	0	-8	5	24	110	i
COc1ccc(/C(O)=C2\C(=O)C(=O)N(c3cc(C)on3)C2c2ccccc2OC)cc1 (configuration not stated)	-7	50*	5	-3	5	2	112	i
O=C(O)c1ccccc1NS(=O)(=O)c1cccc(C(F)(F)F)c1	-4	1	9	6	-11	3	·	·
Cc1ccc(S(=O)(=O)C[C@@H]2OC[C@H](Cc3ccccc3)N2S(=O)(=O)c2ccc(C)cc2)cc1	·	·	·	·	10	·	·	·
COc1ccc(C(=O)C(CCC(CNC(C)(C)C)C(=O)c2ccc(OC)cc2)CNC(C)(C)C)cc1 (configuration not stated)	·	54*	·	7	2	23	80	i
Nc1ccc(-c2nnnn2-c2ccc(N)cc2)cc1	-1	25	16	-26	1	22	·	·
O=C(c1cccc(Cl)c1)N1CCC(C(=O)N2CCN(Cc3ccccc3)CC2)CC1	7	79*	18	6	5	-1	25*	i
COCc1cc(C)nc(OCC(=O)N/N=C/c2ccccc2O)c1C#N	3	-6	21	-7	-3	-6	·	·
Cn1c(SCC(=O)NCC2CCCO2)ncc(C(=O)Nc2ccc(F)cc2)c1=O (configuration not stated)	1	46*	23	18	9	15	98	i
N#Cc1ccc(-c2nc3ccc(Br)cn3c2Cc2ccccc2C(F)(F)F)cc1	·	·	·	5	34	·	·	·
COC(=O)c1ccc(-n2c(C)cc(C(=O)CCl)c2C)cc1	2	29	-7	5	-3	-7	·	·
COc1cccc(C(NC(C)=O)c2nc(-c3ccccc3C)cs2)c1 (configuration not stated)	·	·	·	-1	7	·	·	·
COc1ccc(N=C2C(=O)Nc3ccccc32)cc1	-11	3	33	8	16	33	·	·
O=C(N/N=C/c1cccs1)c1ccc2ccccc2c1	2	6	-20	6	5	-4	·	·
SMILES	APJ agonist	B2AR ag	APJ antagonist	CXCR6 inh	EBI2 block	CCR6 antag	Beta2AR ag CP1	B2AR FAP counter
CN(c1ccccc1)S(=O)(=O)c1cccc(C(=O)Nc2cccc(C(=O)NC3CC3)c2)c1	-2	51*	-2	-12	-20	6	13*	i
CCc1ccc(OCCOCC(O)CNC(C)CC)cc1 (configuration not stated)	-4	74*	1	-4	-2	2	103	i
CN(C)c1ccc(-c2noc(C3CCN(S(=O)(=O)c4cccc(Cl)c4)CC3)n2)cc1	-1	65*	-3	17	18	9	39*	i
COc1ccc(C(OCC(O)CNC(C)c2ccccc2)c2ccc(OC)cc2)cc1 (configuration not stated)	-6	51*	7	11	9	18	114	i
COC(=O)[C@]12CCCCC=C1N(Cc1ccccc1)C(=O)[C@H](CC(=O)NCCC(C)C)C2	·	·	·	-1	2	·	·	·
Cc1cccc(-c2cnc3cccnn23)c1	·	·	·	-1	-9	·	·	·
O=C(Oc1c(CN2CCOCC2)cc(Cl)c2cccnc12)c1ccccc1F	1	-10	14	10	23	24	111	i
COc1cccc(CN2CCC(Oc3ccc(C(=O)N4CCCCC4)cc3)CC2)c1	2	19	-2	-1	1	2	118	i
CC(=O)Nc1ccc2c(c1)C(N1CC3CCC(CC3)C1)c1ccccc1-2 (configuration not stated)	·	43*	·	12	22	14	97	i
COc1ccc(NC(=O)Cn2nnc(-c3ccccc3NC(=O)C3CC3)n2)cc1	-3	-1	-11	7	1	8	119	i
CC(C)NC(=O)C1(C)CCN1C(=O)c1ccc2c(c1)OCO2 (configuration not stated)	·	·	·	-2	-2	·	·	·
Cc1cc2ccccn2c1C(=O)c1ccc(N/N=C/c2ccc(C(=O)O)cc2)c([N+](=O)[O-])c1	·	15	·	33	-2	42	·	·
Cc1ccc(C)c(OCC(O)CN2CCC(CN3C(=O)c4cccc5cccc(c45)C3=O)CC2)c1 (configuration not stated)	-1	-4	6	-4	13	-1	·	·
O=C1OC(c2ccccc2)(c2ccc(O)cc2)c2ccccc21 (configuration not stated)	·	43*	·	-1	2	31	77	i
Cc1cccc(NC(=S)NNC(=O)c2cccc([N+](=O)[O-])c2)c1	-5	10	27	17	-7	18	·	·

Screening data as filed in PubChem.
